Measured values taken from ChEMBL document CHEMBL4411272, “Design, synthesis and biological evaluation of AZD9291 derivatives as selective and potent EGFRL858R/T790M inhibitors” (Eur J Med Chem, 2019).

Experiments:
[1] = target: Epidermal growth factor receptor (Homo sapiens, UniProt P00533); test: Inhibition of wild-type EGFR (unknown origin) using substrate-biotin by ELISA-based mobility shift assay
Homo sapiens = species: Homo sapiens; test: Selectivity ratio of IC50 for wild-type EGFR (unknown origin) to IC50 for EGFR T790M/L858R double mutant (unknown origin)
NCI-H1975 = test: Antiproliferative activity against human NCI-H1975 cells after 72 hrs by MTT assay; format: functional, cell-based; conditions: NCI-H1975, 72 h
Outline: (§1)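 MTT assay; cells grown as monolayers in DMEM or RPMI1640 with 10% FBS at 37 °C, 5% CO2 for 24 h, then compound added for 72 h. MTT at 5 μg/mL for 4 h at 37 °C, formazan dissolved in DMSO, absorbance read at 492 nm with 630 nm reference. Each compound tested three times per line; IC50 from averaged determinations.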

HepG2 = test: Antiproliferative activity against human HepG2 cells after 72 hrs by MTT assay; format: functional, cell-based; conditions: HepG2, 72 h
Outline: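 MTT assay; cells grown as monolayers in DMEM or RPMI1640 with 10% FBS at 37 °C, 5% CO2 for 24 h, then compound added for 72 h. Each compound tested three times per line; IC50 from averaged determinations.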

[2] = target: Epidermal growth factor receptor (Homo sapiens, UniProt P00533, L858R/T790M); test: Inhibition of EGFR T790M/L858R double mutant (unknown origin) using substrate-biotin by ELISA-based mobility shift assay
A549 = test: Antiproliferative activity against human A549 cells after 72 hrs by MTT assay; format: functional, cell-based; conditions: A549, 72 h; outline: as §1

Epidermal growth factor receptor (Homo sapiens, UniProt P00533), sequence (P00533 whole entry): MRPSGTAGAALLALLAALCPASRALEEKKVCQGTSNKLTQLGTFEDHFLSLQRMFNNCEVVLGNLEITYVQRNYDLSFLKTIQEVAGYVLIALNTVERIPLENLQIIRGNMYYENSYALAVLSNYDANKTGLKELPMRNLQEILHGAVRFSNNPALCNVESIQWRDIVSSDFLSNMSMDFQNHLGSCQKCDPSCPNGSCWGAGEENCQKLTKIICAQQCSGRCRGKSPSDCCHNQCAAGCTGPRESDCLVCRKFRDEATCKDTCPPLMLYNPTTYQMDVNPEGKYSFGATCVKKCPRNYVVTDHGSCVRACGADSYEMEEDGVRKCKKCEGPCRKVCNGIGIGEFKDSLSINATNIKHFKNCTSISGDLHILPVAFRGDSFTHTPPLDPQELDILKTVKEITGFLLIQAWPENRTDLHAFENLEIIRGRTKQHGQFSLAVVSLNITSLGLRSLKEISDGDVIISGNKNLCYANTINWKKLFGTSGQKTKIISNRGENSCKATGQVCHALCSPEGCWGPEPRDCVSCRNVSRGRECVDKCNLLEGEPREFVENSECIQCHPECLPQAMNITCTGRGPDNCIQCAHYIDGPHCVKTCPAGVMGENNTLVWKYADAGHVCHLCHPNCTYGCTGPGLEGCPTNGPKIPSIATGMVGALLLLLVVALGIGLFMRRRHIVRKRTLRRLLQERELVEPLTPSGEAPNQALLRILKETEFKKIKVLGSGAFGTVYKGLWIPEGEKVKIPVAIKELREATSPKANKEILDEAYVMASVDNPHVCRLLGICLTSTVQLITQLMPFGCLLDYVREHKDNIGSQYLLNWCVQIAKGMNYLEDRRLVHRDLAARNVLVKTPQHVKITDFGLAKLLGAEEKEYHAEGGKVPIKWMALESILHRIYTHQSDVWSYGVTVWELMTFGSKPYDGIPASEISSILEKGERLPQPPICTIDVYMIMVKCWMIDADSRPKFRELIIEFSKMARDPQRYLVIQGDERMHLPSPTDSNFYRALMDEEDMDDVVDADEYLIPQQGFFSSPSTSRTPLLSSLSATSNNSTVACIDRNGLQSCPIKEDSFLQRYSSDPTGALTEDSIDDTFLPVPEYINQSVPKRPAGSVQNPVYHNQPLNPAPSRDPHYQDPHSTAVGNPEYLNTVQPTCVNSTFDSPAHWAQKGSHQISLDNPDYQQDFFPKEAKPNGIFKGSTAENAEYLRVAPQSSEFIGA
Epidermal growth factor receptor (Homo sapiens, UniProt P00533, L858R/T790M), sequence (P00533 25-1210 T790M/L858R limits assumed): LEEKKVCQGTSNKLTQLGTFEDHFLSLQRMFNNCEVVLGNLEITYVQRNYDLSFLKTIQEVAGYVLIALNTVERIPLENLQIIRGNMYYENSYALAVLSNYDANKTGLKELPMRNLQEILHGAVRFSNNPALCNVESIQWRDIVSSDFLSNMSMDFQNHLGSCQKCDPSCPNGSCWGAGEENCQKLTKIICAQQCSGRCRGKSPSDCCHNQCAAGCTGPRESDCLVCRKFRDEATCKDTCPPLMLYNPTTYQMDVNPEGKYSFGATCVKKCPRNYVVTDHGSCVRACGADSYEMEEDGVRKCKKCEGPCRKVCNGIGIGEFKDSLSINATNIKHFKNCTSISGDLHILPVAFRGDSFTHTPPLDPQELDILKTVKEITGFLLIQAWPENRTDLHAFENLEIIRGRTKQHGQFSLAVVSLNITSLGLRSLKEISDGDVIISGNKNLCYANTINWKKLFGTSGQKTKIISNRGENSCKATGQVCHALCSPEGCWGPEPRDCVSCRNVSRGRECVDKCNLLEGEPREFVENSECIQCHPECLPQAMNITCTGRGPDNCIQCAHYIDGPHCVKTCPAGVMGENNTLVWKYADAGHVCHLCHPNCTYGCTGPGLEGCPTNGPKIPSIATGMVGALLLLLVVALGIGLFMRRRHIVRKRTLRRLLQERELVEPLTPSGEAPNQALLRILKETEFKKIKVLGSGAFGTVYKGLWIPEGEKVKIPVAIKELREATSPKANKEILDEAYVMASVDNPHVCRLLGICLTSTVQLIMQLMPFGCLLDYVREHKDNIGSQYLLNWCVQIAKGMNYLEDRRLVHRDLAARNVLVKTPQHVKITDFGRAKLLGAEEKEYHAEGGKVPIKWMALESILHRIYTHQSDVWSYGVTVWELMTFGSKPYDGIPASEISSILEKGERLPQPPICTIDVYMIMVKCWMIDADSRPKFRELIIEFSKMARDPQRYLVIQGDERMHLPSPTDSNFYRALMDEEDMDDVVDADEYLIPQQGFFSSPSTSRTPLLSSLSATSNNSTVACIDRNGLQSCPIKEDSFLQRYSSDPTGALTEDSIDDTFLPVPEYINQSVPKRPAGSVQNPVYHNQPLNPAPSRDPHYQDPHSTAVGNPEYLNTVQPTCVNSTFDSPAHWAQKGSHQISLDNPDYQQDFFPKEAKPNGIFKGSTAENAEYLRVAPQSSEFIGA

Row | Structure (SMILES) | IC50 [1] [nM] | Ratio IC50 (Homo sapiens) | IC50 (NCI-H1975) [nM] | IC50 (HepG2) [µM] | IC50 [2] [nM] | IC50 (A549) [nM]
1 | CC/C=C\C(=O)Nc1cc(Nc2nccc(-c3cn(C)c4ccc(F)cc34)n2)c(OC)cc1N(C)CCN(C)C | 684 | 1.8 | 2600 | 5.29 | 388 | 3600
2 | CCC/C=C\C(=O)Nc1cc(Nc2nccc(-c3cn(C)c4ccccc34)n2)c(OC)cc1N(C)CCN(C)C | 1500 | 7.4 | 1220 | 0.431 | 203 | 808
3 | C=CC(=O)Nc1cc(Nc2nc(C)cc(-c3cn(C)c4ccccc34)n2)c(OC)cc1N(C)CCN(C)C | 1340 | 14.5 | 4810 | 12.6 | 93 | 2910
4 | CCC/C=C\C(=O)Nc1cc(Nc2nccc(-c3cn(C)c4ccc(F)cc34)n2)c(OC)cc1N(C)CCN(C)C | 12 | 1.6 | 2730 | 3.4 | 7.5 | 1030
5 | CCC/C=C\C(=O)Nc1cc(Nc2ncc(C#N)c(-c3cn(C)c4ccc(F)cc34)n2)c(OC)cc1N(C)CCN(C)C | 1060 | 5.3 | 2420 | 2.01 | 201 | 741
6 | C=CC(=O)Nc1cc(Nc2nccc(-c3cn(C)c4ccc(F)cc34)n2)c(OC)cc1N(C)CCN(C)C | 8.7 | 124 | 254 | 0.429 | 0.07 | 329
7 | C=C(Cl)C(=O)Nc1cc(Nc2ncc(C#N)c(-c3cn(C)c4ccccc34)n2)c(OC)cc1N(C)CCN(C)C | 137 | 6.9 | 1620 | 0.115 | 20 | 133
8 | COc1cc(N(C)CCN(C)C)c(NC(=O)C(Cl)=C(Cl)Cl)cc1Nc1nccc(-c2cn(C)c3ccccc23)n1 | > 2000 |  | > 50000 | > 50 | > 2000 | > 50000
9 | CCC/C=C\C(=O)Nc1cc(Nc2ncc(C#N)c(-c3cn(C)c4ccccc34)n2)c(OC)cc1N(C)CCN(C)C | 377 | 10.2 | 823 | 1.69 | 37 | 166
10 | C=CC(=O)Nc1cc(Nc2nc(C)cc(-c3cn(C)c4ccc(F)cc34)n2)c(OC)cc1N(C)CCN(C)C | 1090 | 1.9 | 3830 | 4.28 | 591 | 1490
11 | C=CC(=O)Nc1cc(Nc2ncc(C#N)c(-c3cn(C)c4ccccc34)n2)c(OC)cc1N(C)CCN(C)C | 311 | 12.4 | 1190 | 0.768 | 25 | 308
12 | C=C(Cl)C(=O)Nc1cc(Nc2nccc(-c3cn(C)c4ccccc34)n2)c(OC)cc1N(C)CCN(C)C | 257 | 7.8 | 1290 | 1.39 | 33 | 7520
13 | COc1cc(N(C)CCN(C)C)c(NC(=O)/C=C\C(C)C)cc1Nc1ncc(C#N)c(-c2cn(C)c3ccc(F)cc23)n1 | 415 | 1.2 | 1130 | 2.84 | 360 | 185
14 | C=C(F)C(=O)Nc1cc(Nc2nccc(-c3cn(C)c4ccccc34)n2)c(OC)cc1N(C)CCN(C)C | 65 | 10.8 | 4230 | 3.79 | 6 | 2460
15 | COc1cc(N(C)CCN(C)C)c(NC(=O)/C=C\C(C)C)cc1Nc1ncc(C#N)c(-c2cn(C)c3ccccc23)n1 | 985 | 4.5 | 1110 | 1.81 | 219 | 1100
16 | COc1cc(N(C)CCN(C)C)c(NC(=O)/C=C\C(C)C)cc1Nc1nccc(-c2cn(C)c3ccc(F)cc23)n1 | 977 |  | 7360 | 3.92 | > 2000 | 6140
17 | COc1cc(N(C)CCN(C)C)c(NC(=O)C=C(C)C)cc1Nc1nccc(-c2cn(C)c3ccccc23)n1 | 1280 | 6.1 | 5610 | 5.66 | 209 | 4100
18 | C=CC(=O)Nc1cc(Nc2nccc(-c3cn(C)c4ccccc34)n2)c(OC)cc1N(C)CCN(C)C [OSIMERTINIB] |  |  | […] |  |  | 615
19 | COc1cc(N(C)CCN(C)C)c(NC(=O)/C=C\C(C)C)cc1Nc1nc(C)cc(-c2cn(C)c3ccc(F)cc23)n1 | > 2000 |  | 8520 | 14 | 892 | 9080
20 | CC/C=C\C(=O)Nc1cc(Nc2ncc(C#N)c(-c3cn(C)c4ccc(F)cc34)n2)c(OC)cc1N(C)CCN(C)C | > 2000 |  | 10200 | 5.88 | > 2000 | 4720
21 | CC/C=C\C(=O)Nc1cc(Nc2nc(C)cc(-c3cn(C)c4ccccc34)n2)c(OC)cc1N(C)CCN(C)C | 1260 | 69.7 | 1990 | 2.05 | 18 | 1080
22 | CC/C=C\C(=O)Nc1cc(Nc2ncc(C#N)c(-c3cn(C)c4ccccc34)n2)c(OC)cc1N(C)CCN(C)C | 387 | 24.2 | 1150 | 1.36 | 16 | 162
23 | C=CC(=O)Nc1cc(Nc2ncc(C#N)c(-c3cn(C)c4ccc(F)cc34)n2)c(OC)cc1N(C)CCN(C)C | > 2000 |  | 11400 | 17.5 | > 2000 | 9700
24 | C/C=C\C(=O)Nc1cc(Nc2nccc(-c3cn(C)c4ccccc34)n2)c(OC)cc1N(C)CCN(C)C | 395 | 7.6 | 4540 | 6.93 | 52 | 660
25 | COc1cc(N(C)CCN(C)C)c(NC(=O)/C=C\C(C)C)cc1Nc1nccc(-c2cn(C)c3ccccc23)n1 | > 2000 |  | 1820 | 4.39 | 397 | 612
26 | C=C(Cl)C(=O)Nc1cc(Nc2nc(C)cc(-c3cn(C)c4ccccc34)n2)c(OC)cc1N(C)CCN(C)C | 83 | 8.3 | 2230 | 3.64 | 10 | 1730
27 | CC/C=C\C(=O)Nc1cc(Nc2nccc(-c3cn(C)c4ccccc34)n2)c(OC)cc1N(C)CCN(C)C | 1280 | 7.2 | 3860 | 6.67 | 177 | 1530
28 | CCC/C=C\C(=O)Nc1cc(Nc2nc(C)cc(-c3cn(C)c4ccc(F)cc34)n2)c(OC)cc1N(C)CCN(C)C | > 2000 |  | 12200 | 12.1 | 923 | 13300
29 | COc1cc(N(C)CCN(C)C)c(NC(=O)/C=C\C(C)C)cc1Nc1nc(C)cc(-c2cn(C)c3ccccc23)n1 | > 2000 |  | 1230 | 3.55 | 38 | 1070
30 | CC/C=C\C(=O)Nc1cc(Nc2nc(C)cc(-c3cn(C)c4ccc(F)cc34)n2)c(OC)cc1N(C)CCN(C)C | > 2000 |  | 10400 | 11 | 998 | 9150
